According to PMC10835759 (RSC Advances, 2024):

What was measured:
[1] = target: rat intestinal sucrase (Rattus norvegicus, UniProt P23739); assay: Inhibitory effects on rat intestinal α-glucosidases: sucrase; type: biochemical; conditions: for IC50: IC50 Sucrase, rat small intestinal brush border membrane vesicles, sucrose 74 mM, pH 6.0, 37 °C, 30 min; for inhibition (%) Sucrase: at 100 μg mL^−1 (26a: 297 μM, 26b: 271 μM, 26c and 27c: 341 μM, 28a: 326 μM, 28b: 296 μM, 28c: 380 μM)
[2] = test system: rat α-glucosidase; assay: Glycosidase inhibitory activity, enzymes from rat small intestines; type: biochemical; conditions: rat small intestinal enzymes, at 100 μg mL^−1
Procedure, shortened: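 Enzyme source: brush border membrane vesicles prepared from rat small intestine and suspended in 0.1 M maleate buffer, pH 6.0. Test compound in DMSO, diluted in maleate buffer to 10% DMSO (2.5% final). Substrate solutions in maleate buffer: maltose 74 mM, sucrose 74 mM, 7.4 mM for isomaltase. Mixture incubated at 37 °C for 30 min and stopped by boiling for 2 min. Glucose measured by the glucose-oxidase method.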

[3] = target: rat intestinal isomaltase (Rattus norvegicus, UniProt P23739); assay: Inhibitory effects on rat intestinal α-glucosidases: isomaltase; type: biochemical; conditions: at 100 μg mL^−1 (26a: 297 μM, 26b: 271 μM, 26c and 27c: 341 μM, 28a: 326 μM, 28b: 296 μM, 28c: 380 μM)
[4] = target: yeast glucosidase; conditions: read-out: Ki, inhibitory activity against yeast glucosidase; cited from earlier work

Sequence of rat intestinal isomaltase (P23739 whole entry): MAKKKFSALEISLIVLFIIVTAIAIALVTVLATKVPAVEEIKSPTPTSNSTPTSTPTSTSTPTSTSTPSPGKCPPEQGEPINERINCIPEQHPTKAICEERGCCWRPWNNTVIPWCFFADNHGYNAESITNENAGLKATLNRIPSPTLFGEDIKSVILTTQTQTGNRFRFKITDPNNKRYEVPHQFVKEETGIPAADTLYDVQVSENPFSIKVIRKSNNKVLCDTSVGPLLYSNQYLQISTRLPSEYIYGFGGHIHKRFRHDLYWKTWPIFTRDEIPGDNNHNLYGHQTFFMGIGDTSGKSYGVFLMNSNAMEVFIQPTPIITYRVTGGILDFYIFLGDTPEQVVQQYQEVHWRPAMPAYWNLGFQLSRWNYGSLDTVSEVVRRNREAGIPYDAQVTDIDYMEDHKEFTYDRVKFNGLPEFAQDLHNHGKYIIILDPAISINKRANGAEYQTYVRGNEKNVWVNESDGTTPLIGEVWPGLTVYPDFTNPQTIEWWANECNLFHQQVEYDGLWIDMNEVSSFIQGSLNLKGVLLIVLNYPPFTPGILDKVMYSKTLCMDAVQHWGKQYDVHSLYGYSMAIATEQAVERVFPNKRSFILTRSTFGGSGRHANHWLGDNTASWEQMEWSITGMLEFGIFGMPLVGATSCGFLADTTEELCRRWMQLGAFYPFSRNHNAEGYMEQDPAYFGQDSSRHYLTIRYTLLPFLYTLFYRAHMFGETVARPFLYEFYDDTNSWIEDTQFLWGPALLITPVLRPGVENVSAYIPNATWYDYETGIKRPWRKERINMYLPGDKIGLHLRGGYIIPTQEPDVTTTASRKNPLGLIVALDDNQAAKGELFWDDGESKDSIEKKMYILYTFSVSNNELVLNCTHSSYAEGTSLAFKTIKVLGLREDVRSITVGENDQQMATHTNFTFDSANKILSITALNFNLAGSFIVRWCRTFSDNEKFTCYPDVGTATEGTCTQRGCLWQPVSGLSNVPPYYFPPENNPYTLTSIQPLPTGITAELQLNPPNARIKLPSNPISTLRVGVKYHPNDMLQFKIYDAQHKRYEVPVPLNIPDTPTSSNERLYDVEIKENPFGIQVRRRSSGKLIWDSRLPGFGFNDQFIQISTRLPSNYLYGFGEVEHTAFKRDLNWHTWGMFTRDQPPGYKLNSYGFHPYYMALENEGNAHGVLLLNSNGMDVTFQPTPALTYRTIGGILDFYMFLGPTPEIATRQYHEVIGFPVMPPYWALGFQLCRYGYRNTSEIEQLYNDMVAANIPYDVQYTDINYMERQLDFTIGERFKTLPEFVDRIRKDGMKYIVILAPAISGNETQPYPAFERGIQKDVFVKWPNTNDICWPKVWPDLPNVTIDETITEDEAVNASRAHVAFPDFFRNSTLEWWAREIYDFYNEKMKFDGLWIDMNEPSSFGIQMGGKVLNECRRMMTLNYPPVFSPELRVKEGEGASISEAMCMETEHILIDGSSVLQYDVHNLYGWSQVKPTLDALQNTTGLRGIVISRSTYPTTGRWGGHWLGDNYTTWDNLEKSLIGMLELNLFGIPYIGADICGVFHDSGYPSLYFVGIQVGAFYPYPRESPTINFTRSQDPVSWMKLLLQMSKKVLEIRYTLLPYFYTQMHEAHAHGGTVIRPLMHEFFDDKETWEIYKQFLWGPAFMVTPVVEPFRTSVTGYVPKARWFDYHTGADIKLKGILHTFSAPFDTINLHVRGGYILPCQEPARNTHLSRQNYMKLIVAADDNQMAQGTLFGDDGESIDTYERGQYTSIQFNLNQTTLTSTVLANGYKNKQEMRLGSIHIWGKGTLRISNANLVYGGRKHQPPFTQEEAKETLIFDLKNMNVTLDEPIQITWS
Sequence of rat intestinal sucrase (P23739 whole entry): as above

SMILES | IC50 [1] [µM] | inhibition (%) Sucrase [1] [%] | inhibitory activity against maltase, sucrase and isomaltase (in words) [2] | inhibition (%) Isomaltase [3] [%] | Ki [4] [µM]
OCC[S+](CCO)C[C@@H](O)[C@@H](O)CO.[Cl-] [Compound 28c, Di(2-hydroxyethyl) [(2S,3S)-2,3,4-trihydroxybutyl] sulfonium chloride] | > 380 | 2.6 | lost considerable activity | −0.9 | 

Second part, led by results:

IC50 [1] [µM] | inhibition (%) Sucrase [1] [%] | inhibitory activity against maltase, sucrase and isomaltase (in words) [2] | inhibition (%) Isomaltase [3] [%] | SMILES | Ki [4] [µM]
> 341 | 3.2 | hardly inhibited | 5.9 | OCC[S+](C[C@@H](O)[C@@H](O)CO)C(CO)CO.[Cl-] (single isomer, unassigned) [Compound 26c] | 
> 341 | 4.4 | negligible | −2.3 | OCC[S+](C[C@@H](O)CO)C[C@@H](O)[C@@H](O)CO.[Cl-] (stereo partly drawn) [Compound 27c, [(S)-2,3-Dihydroxypropyl] (2-hydroxyethyl) ((2S,3S)-2,3,4-trihydroxybutyl) sulfonium chloride] | 
1.4 |  | effectively inhibited |  | [O-][C@@H](CO)[C@H](O)C[S@+]1C[C@@H](O)[C@H](O)[C@H]1CO [Neosalacinol (4), neosalacinol, reference compound] | 
 |  | effectively inhibited |  | O=S(=O)([O-])O[C@@H](CO)[C@H](O)C[S@+]1C[C@@H](O)[C@H](O)[C@H]1CO [Salacinol (1), salacinol, reference compound] | 14
